pEC50, pIC50: −log10 of the molar value. Where a SMILES comes first, the peptide text is derived from it.
What was measured:
[1] = biological target: T1, Pituitary adenylate cyclase-activating polypeptide type I receptor (Homo sapiens, UniProt P41586); experiment: Displacement of [125I]Ac-PACAP27 from human recombinant PAC1 receptor expressed in CHO cells by gamma- counter; type: cell-based
Target sequence in this assay (P41586 whole entry): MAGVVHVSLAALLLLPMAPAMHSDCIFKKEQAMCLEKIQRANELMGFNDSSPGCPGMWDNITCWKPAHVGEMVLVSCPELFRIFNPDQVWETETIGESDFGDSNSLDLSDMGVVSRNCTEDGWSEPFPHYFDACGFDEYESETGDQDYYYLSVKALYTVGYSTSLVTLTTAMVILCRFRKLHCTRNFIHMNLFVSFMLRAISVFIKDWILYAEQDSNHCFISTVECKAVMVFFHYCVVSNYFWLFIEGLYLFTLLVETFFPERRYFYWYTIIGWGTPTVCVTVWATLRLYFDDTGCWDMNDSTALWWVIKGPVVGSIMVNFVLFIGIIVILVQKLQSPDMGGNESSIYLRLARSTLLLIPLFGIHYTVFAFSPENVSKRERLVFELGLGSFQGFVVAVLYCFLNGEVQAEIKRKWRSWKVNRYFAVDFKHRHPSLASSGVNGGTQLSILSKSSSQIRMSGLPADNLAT

[2] = biological target: T1, Pituitary adenylate cyclase-activating polypeptide type I receptor; experiment: Agonist activity at human recombinant PAC1 receptor expressed in CHO cells assessed as PACAP38-induced calcium mobilization by FLIPR assay; type: functional, cell-based
Method in brief: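 CHO cells stably expressing recombinant human PAC1, plated 24 h before assay, loaded with fluo-4 AM for 60 min at 37 °C in the dark, then rinsed into HBSS for 15 min at 37 °C. EC50 and efficacy came from nonlinear regression; 4-10 independent assays in duplicate.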
Target sequence in this assay (P41586 whole entry): as above

[3] = biological target: T1, Pituitary adenylate cyclase-activating polypeptide type I receptor; experiment: Agonist activity at human recombinant PAC1 receptor expressed in CHO cells assessed as PACAP38-induced calcium mobilization by FLIPR assay relative to PACAP38; type: functional, cell-based
Method in brief: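 CHO cells stably expressing recombinant human PAC1, plated 24 h before assay, loaded with fluo-4 AM for 60 min at 37 °C in the dark, then rinsed into HBSS for 15 min at 37 °C. Peptide was added 18 s into a 150 s read (ex 480/em 525 nm), at final concentrations of 1 × 10-12 to 1 × 10^-5 M. Response was normalised to 1 × 10^-5 M PACAP38 on each plate. EC50 and efficacy came from nonlinear regression; 4-10 independent assays in duplicate.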
Target sequence in this assay (P41586 21-468 limits assumed): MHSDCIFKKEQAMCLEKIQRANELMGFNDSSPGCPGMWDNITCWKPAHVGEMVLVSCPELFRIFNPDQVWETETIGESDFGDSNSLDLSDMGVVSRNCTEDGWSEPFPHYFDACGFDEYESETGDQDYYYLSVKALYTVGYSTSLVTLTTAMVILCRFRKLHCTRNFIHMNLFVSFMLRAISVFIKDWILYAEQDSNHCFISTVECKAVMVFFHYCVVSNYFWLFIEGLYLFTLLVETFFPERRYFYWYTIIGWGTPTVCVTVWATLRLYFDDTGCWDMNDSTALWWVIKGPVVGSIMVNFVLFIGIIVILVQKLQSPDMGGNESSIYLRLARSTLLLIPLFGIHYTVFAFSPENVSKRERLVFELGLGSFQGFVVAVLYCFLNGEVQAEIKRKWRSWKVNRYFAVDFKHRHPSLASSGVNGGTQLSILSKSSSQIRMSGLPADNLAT

| Compound | pIC50 [1] | pEC50 [2] | Emax [3] [%] |
| --- | --- | --- | --- |
| CC[C@H](C)[C@H](NC(=O)CNC(=O)[C@H](CC(=O)O)NC(=O)[C@H](CO)NC(=O)[C@@H](N)Cc1cn(C)cn1)C(=O)N[C@@H](Cc1ccccc1)C(=O)N[C@H](C(=O)N[C@@H](CC(=O)O)C(=O)N[C@@H](CO)C(=O)N[C@@H](Cc1ccc(O)cc1)C(=O)N[C@@H](CO)C(=O)N[C@@H](CCCNC(=N)N)C(=O)N[C@@H](Cc1ccc(O)cc1)C(=O)N[C@@H](CCCNC(=N)N)C(=O)N[C@@H](CCCCN)C(=O)N[C@@H](CCC(N)=O)C(=O)N[C@@H](CCSC)C(=O)N[C@@H](C)C(=O)N[C@H](C(=O)N[C@@H](CCCCN)C(=O)N[C@@H](CCCCN)C(=O)N[C@@H](Cc1ccc(O)cc1)C(=O)N[C@@H](CC(C)C)C(=O)N[C@@H](C)C(=O)N[C@@H](C)C(=O)N[C@H](C(=O)N[C@@H](CC(C)C)C(N)=O)C(C)C)C(C)C)[C@@H](C)O | – | – | 31.9 |
| CC[C@H](C)[C@H](NC(=O)CNC(=O)[C@H](CC(=O)O)NC(=O)[C@H](CO)NC(=O)[C@@H](N)Cc1cn(C)cn1)C(=O)N[C@@H](Cc1ccccc1)C(=O)N[C@H](C(=O)N[C@@H](CC(=O)O)C(=O)N[C@@H](CO)C(=O)N[C@@H](Cc1ccc(O)cc1)C(=O)N[C@@H](CO)C(=O)N[C@@H](CCCN=C(N)N)C(=O)N[C@@H](Cc1ccc(O)cc1)C(=O)N[C@@H](CCCN=C(N)N)C(=O)N[C@@H](CCCCN)C(=O)N[C@@H](CCC(N)=O)C(=O)N[C@@H](CCSC)C(=O)N[C@@H](C)C(=O)N[C@H](C(=O)N[C@@H](CCCCN)C(=O)N[C@@H](CCCCN)C(=O)N[C@@H](Cc1ccc(O)cc1)C(=O)N[C@@H](CC(C)C)C(=O)N[C@@H](C)C(=O)N[C@@H](C)C(=O)N[C@H](C(=O)N[C@@H](CC(C)C)C(N)=O)C(C)C)C(C)C)[C@@H](C)O | 7.67 | 6.41 | – |
| CC[C@H](C)[C@H](NC(=O)CNC(=O)[C@H](CC(=O)O)NC(=O)[C@H](CO)NC(=O)[C@H](C)N)C(=O)N[C@@H](Cc1ccccc1)C(=O)N[C@H](C(=O)N[C@@H](CC(=O)O)C(=O)N[C@@H](CO)C(=O)N[C@@H](Cc1ccc(O)cc1)C(=O)N[C@@H](CO)C(=O)N[C@@H](CCCNC(=N)N)C(=O)N[C@@H](Cc1ccc(O)cc1)C(=O)N[C@@H](CCCNC(=N)N)C(=O)N[C@@H](CCCCN)C(=O)N[C@@H](CCC(N)=O)C(=O)N[C@@H](CCSC)C(=O)N[C@@H](C)C(=O)N[C@H](C(=O)N[C@@H](CCCCN)C(=O)N[C@@H](CCCCN)C(=O)N[C@@H](Cc1ccc(O)cc1)C(=O)N[C@@H](CC(C)C)C(=O)N[C@@H](C)C(=O)N[C@@H](C)C(=O)N[C@H](C(=O)N[C@@H](CC(C)C)C(=O)NCC(=O)N[C@@H](CCCCN)C(=O)N[C@@H](CCCNC(=N)N)C(=O)N[C@@H](Cc1ccc(O)cc1)C(=O)N[C@@H](CCCCN)C(=O)N[C@@H](CCC(N)=O)C(=O)N[C@@H](CCCNC(=N)N)C(=O)N[C@H](C(=O)N[C@@H](CCCCN)C(=O)N[C@@H](CC(N)=O)C(=O)N[C@@H](CCCCN)C(N)=O)C(C)C)C(C)C)C(C)C)[C@@H](C)O (H-ASDGIFTDSYSRYRKQMAVKKYLAAVLGKRYKQRVKNK-NH2) | – | – | 82.6 |

Continued, values first:

| pIC50 [1] | pEC50 [2] | Emax [3] [%] | Compound |
| --- | --- | --- | --- |
| 7.95 | 7.42 | – | CC[C@H](C)[C@H](NC(=O)CNC(=O)[C@H](CC(=O)O)NC(=O)[C@H](CO)NC(=O)[C@@H](N)Cc1cn(C)cn1)C(=O)N[C@@H](Cc1ccccc1)C(=O)N[C@H](C(=O)N[C@@H](CC(=O)O)C(=O)N[C@@H](CO)C(=O)N[C@@H](Cc1ccc(O)cc1)C(=O)N[C@@H](CO)C(=O)N[C@@H](CCCN=C(N)N)C(=O)N[C@@H](Cc1ccc(O)cc1)C(=O)N[C@@H](CCCN=C(N)N)C(=O)N[C@@H](CCCCN)C(=O)N[C@@H](CCC(N)=O)C(=O)N[C@@H](CCSC)C(=O)N[C@@H](C)C(=O)N[C@H](C(=O)N[C@@H](CCCCN)C(=O)N[C@@H](CCCCN)C(=O)N[C@@H](Cc1ccc(O)cc1)C(=O)N[C@@H](CC(C)C)C(=O)N[C@@H](C)C(=O)N[C@@H](C)C(=O)N[C@H](C(=O)N[C@@H](CC(C)C)C(=O)NCC(=O)N[C@@H](CCCCN)C(=O)N[C@@H](CCCN=C(N)N)C(=O)N[C@@H](Cc1ccc(O)cc1)C(=O)N[C@@H](CCCCN)C(=O)N[C@@H](CCC(N)=O)C(=O)N[C@@H](CCCN=C(N)N)C(=O)N[C@H](C(=O)N[C@@H](CCCCN)C(=O)N[C@@H](CC(N)=O)C(=O)N[C@@H](CCCCN)C(N)=O)C(C)C)C(C)C)C(C)C)[C@@H](C)O |
| 8.12 | 8.62 | – | CC[C@H](C)[C@H](NC(=O)CNC(=O)[C@H](CC(=O)O)NC(=O)[C@H](CO)NC(=O)[C@@H](N)Cc1cncn1C)C(=O)N[C@@H](Cc1ccccc1)C(=O)N[C@H](C(=O)N[C@@H](CC(=O)O)C(=O)N[C@@H](CO)C(=O)N[C@@H](Cc1ccc(O)cc1)C(=O)N[C@@H](CO)C(=O)N[C@@H](CCCN=C(N)N)C(=O)N[C@@H](Cc1ccc(O)cc1)C(=O)N[C@@H](CCCN=C(N)N)C(=O)N[C@@H](CCCCN)C(=O)N[C@@H](CCC(N)=O)C(=O)N[C@@H](CCSC)C(=O)N[C@@H](C)C(=O)N[C@H](C(=O)N[C@@H](CCCCN)C(=O)N[C@@H](CCCCN)C(=O)N[C@@H](Cc1ccc(O)cc1)C(=O)N[C@@H](CC(C)C)C(=O)N[C@@H](C)C(=O)N[C@@H](C)C(=O)N[C@H](C(=O)N[C@@H](CC(C)C)C(=O)NCC(=O)N[C@@H](CCCCN)C(=O)N[C@@H](CCCN=C(N)N)C(=O)N[C@@H](Cc1ccc(O)cc1)C(=O)N[C@@H](CCCCN)C(=O)N[C@@H](CCC(N)=O)C(=O)N[C@@H](CCCN=C(N)N)C(=O)N[C@H](C(=O)N[C@@H](CCCCN)C(=O)N[C@@H](CC(N)=O)C(=O)N[C@@H](CCCCN)C(N)=O)C(C)C)C(C)C)C(C)C)[C@@H](C)O |
| – | – | 76.2 | CC[C@H](C)[C@@H](NC(=O)CNC(=O)[C@H](CC(=O)O)NC(=O)[C@H](CO)NC(=O)[C@@H](N)Cc1cnc[nH]1)C(=O)N[C@@H](Cc1ccccc1)C(=O)N[C@H](C(=O)N[C@@H](CC(=O)O)C(=O)N[C@@H](CO)C(=O)N[C@@H](Cc1ccc(O)cc1)C(=O)N[C@@H](CO)C(=O)N[C@@H](CCCNC(=N)N)C(=O)N[C@@H](Cc1ccc(O)cc1)C(=O)N[C@@H](CCCNC(=N)N)C(=O)N[C@@H](CCCCN)C(=O)N[C@@H](CCC(N)=O)C(=O)N[C@@H](CCSC)C(=O)N[C@@H](C)C(=O)N[C@H](C(=O)N[C@@H](CCCCN)C(=O)N[C@@H](CCCCN)C(=O)N[C@@H](Cc1ccc(O)cc1)C(=O)N[C@@H](CC(C)C)C(=O)N[C@@H](C)C(=O)N[C@@H](C)C(=O)N[C@H](C(=O)N[C@@H](CC(C)C)C(=O)NCC(=O)N[C@@H](CCCCN)C(=O)N[C@@H](CCCNC(=N)N)C(=O)N[C@@H](Cc1ccc(O)cc1)C(=O)N[C@@H](CCCCN)C(=O)N[C@@H](CCC(N)=O)C(=O)N[C@@H](CCCNC(=N)N)C(=O)N[C@H](C(=O)N[C@@H](CCCCN)C(=O)N[C@@H](CC(N)=O)C(=O)N[C@@H](CCCCN)C(N)=O)C(C)C)C(C)C)C(C)C)[C@@H](C)O |
| 6.92 | 8.14 | – | CC[C@H](C)[C@H](NC(=O)CNC(=O)[C@H](CC(=O)O)NC(=O)[C@H](CO)NC(=O)[C@@H](N)Cc1cnc[nH]1)C(=O)N[C@@H](Cc1ccccc1)C(=O)N[C@@H](C(=O)N[C@@H](CC(=O)O)C(=O)N[C@@H](CO)C(=O)N[C@@H](Cc1ccc(O)cc1)C(=O)N[C@@H](CO)C(=O)N[C@@H](CCCNC(=N)N)C(=O)N[C@@H](Cc1ccc(O)cc1)C(=O)N[C@@H](CCCNC(=N)N)C(=O)N[C@@H](CCCCN)C(=O)N[C@@H](CCC(N)=O)C(=O)N[C@@H](CCSC)C(=O)N[C@@H](C)C(=O)N[C@H](C(=O)N[C@@H](CCCCN)C(=O)N[C@@H](CCCCN)C(=O)N[C@@H](Cc1ccc(O)cc1)C(=O)N[C@@H](CC(C)C)C(=O)N[C@@H](C)C(=O)N[C@@H](C)C(=O)N[C@H](C(=O)N[C@@H](CC(C)C)C(=O)NCC(=O)N[C@@H](CCCCN)C(=O)N[C@@H](CCCNC(=N)N)C(=O)N[C@@H](Cc1ccc(O)cc1)C(=O)N[C@@H](CCCCN)C(=O)N[C@@H](CCC(N)=O)C(=O)N[C@@H](CCCNC(=N)N)C(=O)N[C@H](C(=O)N[C@@H](CCCCN)C(=O)N[C@@H](CC(N)=O)C(=O)N[C@@H](CCCCN)C(N)=O)C(C)C)C(C)C)C(C)C)[C@H](C)O |
| 7.31 | 7.96 | – | CC[C@H](C)[C@H](NC(=O)CNC(=O)[C@H](CC(=O)O)NC(=O)[C@H](CO)NC(=O)[C@H](C)N)C(=O)N[C@@H](Cc1ccccc1)C(=O)N[C@H](C(=O)N[C@@H](CC(=O)O)C(=O)N[C@@H](CO)C(=O)N[C@@H](Cc1ccc(O)cc1)C(=O)N[C@@H](CO)C(=O)N[C@@H](CCCN=C(N)N)C(=O)N[C@@H](Cc1ccc(O)cc1)C(=O)N[C@@H](CCCN=C(N)N)C(=O)N[C@@H](CCCCN)C(=O)N[C@@H](CCC(N)=O)C(=O)N[C@@H](CCSC)C(=O)N[C@@H](C)C(=O)N[C@H](C(=O)N[C@@H](CCCCN)C(=O)N[C@@H](CCCCN)C(=O)N[C@@H](Cc1ccc(O)cc1)C(=O)N[C@@H](CC(C)C)C(=O)N[C@@H](C)C(=O)N[C@@H](C)C(=O)N[C@H](C(=O)N[C@@H](CC(C)C)C(=O)NCC(=O)N[C@@H](CCCCN)C(=O)N[C@@H](CCCN=C(N)N)C(=O)N[C@@H](Cc1ccc(O)cc1)C(=O)N[C@@H](CCCCN)C(=O)N[C@@H](CCC(N)=O)C(=O)N[C@@H](CCCN=C(N)N)C(=O)N[C@H](C(=O)N[C@@H](CCCCN)C(=O)N[C@@H](CC(N)=O)C(=O)N[C@@H](CCCCN)C(N)=O)C(C)C)C(C)C)C(C)C)[C@@H](C)O (H-ASDGIFTDSYSRYRKQMAVKKYLAAVLGKRYKQRVKNK-NH2) |

Reference: ChEMBL document CHEMBL1138520, “Molecular and conformational determinants of pituitary adenylate cyclase-activating polypeptide (PACAP) for activation of the PAC1 receptor” (J Med Chem, 2009)
